From BindingDB's records for doi:10.1016/j.ejmech.2014.12.041 (Jagiellonian University Medical College, 2015)

How the values were obtained:
[1] = target: T1, 5-hydroxytryptamine receptor 1A (Homo sapiens, UniProt P08908); assay: Antagonist activity at human 5HT1A receptor expressed in HEK293 cells assessed as inhibition of serotonin-induced cAMP concentration at 10^-6 M by adenylate cyclase activity based HTRF assay relative to control
T1 sequence (P08908 whole entry): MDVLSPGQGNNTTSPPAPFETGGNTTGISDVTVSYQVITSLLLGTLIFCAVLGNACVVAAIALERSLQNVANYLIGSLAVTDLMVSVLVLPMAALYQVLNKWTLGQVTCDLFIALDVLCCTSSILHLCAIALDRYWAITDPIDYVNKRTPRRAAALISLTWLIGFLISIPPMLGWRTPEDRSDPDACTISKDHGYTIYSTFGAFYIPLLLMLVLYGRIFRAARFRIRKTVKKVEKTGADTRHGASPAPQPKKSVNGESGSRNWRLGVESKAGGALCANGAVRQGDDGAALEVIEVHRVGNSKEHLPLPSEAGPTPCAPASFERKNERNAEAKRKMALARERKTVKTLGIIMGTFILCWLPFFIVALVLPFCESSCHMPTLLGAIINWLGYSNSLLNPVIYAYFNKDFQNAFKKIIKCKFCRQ
Method in brief: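 Human 5-HT1A in HEK-293 cells and human 5-HT7 in CHO cells, per the text. Compounds were tested at a single 10^-6 M concentration, in duplicate. Read-out was % inhibition of the control agonist cAMP response, measured by HTRF against the maximal effect of 300 nM serotonin. Reference antagonists were methiothepin (5-HT7) and WAY-100635 (5-HT1A).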

[2] = target: 5-hydroxytryptamine receptor 7 (Homo sapiens, UniProt P34969); assay: Antagonist activity at human 5HT7 receptor expressed in HEK293 cells assessed as inhibition of serotonin-induced cAMP concentration at 10^-6 M by adenylate cyclase activity based HTRF assay relative to control
5-hydroxytryptamine receptor 7, sequence (P34969 whole entry): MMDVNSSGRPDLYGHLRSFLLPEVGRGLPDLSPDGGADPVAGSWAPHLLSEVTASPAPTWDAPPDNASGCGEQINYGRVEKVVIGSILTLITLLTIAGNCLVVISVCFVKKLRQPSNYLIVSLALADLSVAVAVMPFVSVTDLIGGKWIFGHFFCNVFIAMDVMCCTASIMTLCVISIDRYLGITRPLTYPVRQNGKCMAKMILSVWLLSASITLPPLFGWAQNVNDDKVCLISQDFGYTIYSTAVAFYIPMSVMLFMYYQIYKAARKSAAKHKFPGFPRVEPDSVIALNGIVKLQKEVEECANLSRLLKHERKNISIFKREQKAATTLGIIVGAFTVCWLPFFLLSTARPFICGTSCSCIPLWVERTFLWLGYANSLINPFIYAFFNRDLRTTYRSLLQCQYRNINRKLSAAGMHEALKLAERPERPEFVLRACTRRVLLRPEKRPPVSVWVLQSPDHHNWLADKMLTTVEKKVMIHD

| Inhibition [1] [%] | Inhibition [2] [%] | Compound |
| --- | --- | --- |
| 98 | – | CSc1ccccc1N1CCN(CCCCCC(=O)N2Cc3ccccc3C[C@H]2C(N)=O)CC1 |
| – | 94 | NC(=O)[C@@H]1Cc2ccccc2CN1C(=O)CCCCN1CCN(c2ccccc2-c2ccccc2)CC1 |
| 100 | – | CC(C)c1ccccc1N1CCN(CCCCCCC(=O)N2CCC[C@H]2C(=O)N2CCCCC2)CC1 |
| – | 91 | O=C([C@@H]1CCCN1C(=O)CCCCN1CCN(c2ccccc2-c2ccccc2)CC1)N1CCCCC1 |
